Data taken from ChEMBL document CHEMBL1124527, “2(1H)-quinolinones with cardiac stimulant activity. 3. Synthesis and biological properties of 6-imidazol-1-yl derivatives” (1989).

Assays:
Canis familiaris [1] = assay: Positive inotropic activity after intravenous administration of 10 ug/kg (dose) to anesthetized dog; format: functional, Canis lupus familiaris
Summary of the method: (§1)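 Dogs were anesthetized and intubated. Compound was given through a saphenous vein cannula, in 0.9% saline, 0.5 h after the standard quinazoline at 50 µg/kg, following a 0.75 h equilibration. The cycle was repeated once control levels returned, with at least 0.5 h between doses. LVP was recorded by a Millar catheter via the carotid artery and differentiated to dP/dtmax. Results are % increase in dP/dtmax, and also potency relative to the standard in the same dog: (%drug/%standard)×(dose standard/dose drug).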

Canis familiaris [2] = assay: Inotropic potencies relative to 4-[4-[2-(1,1-dioxo-2-isothiazolidinyl)ethyl]-1-piperidinyl]-6,7-dimethoxyquinazoline (50 ug/kg) in anesthetized dog; format: functional, Canis lupus familiaris; summary of the method: as §1
Canis familiaris [3] = assay: 0.125 mg/kg of compound was administered orally to conscious adult Beagle dogs (n=4) and the effects on cardiac contractility was determined after 3 hr; format: functional, Canis lupus familiaris, Heart
Summary of the method: (§2)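 Conscious dogs (n = 4) were dosed orally by gavage with a solution of compound. The QA interval is the time in ms from the ECG R wave to the up-stroke of the arterial pressure pulse, measured by computer. Recordings were taken every 0.16 h from 0.5 h predose to 4 h postdose. Each point is the mean of six consecutive 8-s sets. Results are the change from the mean predose value, as mean ± SEM.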

Canis familiaris [4] = assay: 0.125 mg/kg of compound was administered orally to conscious adult Beagle dogs and the effects on cardiac contractility was determined after 1 hr; format: functional, Canis lupus familiaris, Heart; summary of the method: as §2
Canis familiaris [5] = assay: Positive inotropic activity after intravenous administration of 50 ug/kg (dose) to anesthetized dog; format: functional, Canis lupus familiaris; summary of the method: as §1
Canis familiaris [6] = assay: 0.5 mg/kg of compound was administered orally to conscious adult Beagle dogs (n=4) and the effects on cardiac contractility was determined after 3 hr; format: functional, Canis lupus familiaris, Heart; summary of the method: as §2
Canis familiaris [7] = assay: 0.5 mg/kg of compound was administered orally to conscious adult Beagle dogs and the effects on cardiac contractility was determined after 1 hr; format: functional, Canis lupus familiaris, Heart; summary of the method: as §2
Canis familiaris [8] = assay: 0.25 mg/kg of compound was administered orally to conscious adult Beagle dogs (n=4) and the effects on cardiac contractility was determined after 3 hr; format: functional, Canis lupus familiaris, Heart; summary of the method: as §2
Canis familiaris [9] = assay: 0.25 mg/kg of compound was administered orally to conscious adult Beagle dogs and the effects on cardiac contractility was determined after 1 hr; format: functional, Canis lupus familiaris, Heart; set-up: unit: ms; summary of the method: as §2
Canis familiaris [10] = assay: 2.0 mg/kg of compound was administered orally to conscious adult Beagle dogs (n=4) and the effects on cardiac contractility was determined after 3 hr; format: functional, Canis lupus familiaris, Heart; summary of the method: as §2
Canis familiaris [11] = assay: 2.0 mg/kg of compound was administered orally to conscious adult Beagle dogs and the effects on cardiac contractility was determined after 1 hr; format: functional, Canis lupus familiaris, Heart; summary of the method: as §2
Canis familiaris [12] = assay: Positive inotropic activity after intravenous administration of 50 ug/kg (dose) to anesthetized dogs; format: functional, Canis lupus familiaris; summary of the method: as §1
Canis familiaris [13] = assay: Positive inotropic activity after intravenous administration of 25 ug/kg (dose) to anesthetized dog; format: functional, Canis lupus familiaris
Canis familiaris [14] = assay: 0.25 mg/kg compound was administered orally to conscious adult Beagle dogs (n=4) and the effects on cardiac contractility was determined after 3 hr; format: functional, Canis lupus familiaris, Heart; summary of the method: as §2
Canis familiaris [15] = assay: 0.25 mg/kg of compound was administered orally to conscious adult Beagle dogs and the effects on cardiac contractility was determined after 3 hr; format: functional, Canis lupus familiaris, Heart; summary of the method: as §2
Canis familiaris [16] = assay: Positive inotropic activity after intravenous administration of 12.5 ug/kg (dose) to anesthetized dog; format: functional, Canis lupus familiaris; summary of the method: as §1

SMILES: Cc1cc(-n2cc(C#N)nc2C)cc2ccc(O)nc12
- Increase in dP/dTmax (Canis familiaris [1]): 30%
- Relative inotropic potency (Canis familiaris [2]): 3
- Decrease in QA interval (Canis familiaris [3]): 15
- Decrease in QA interval (Canis familiaris [4]): 15

SMILES: Cc1nc(C)n(-c2cc(C)c3nc(O)ccc3c2)c1S(C)(=O)=O
- Increase in dP/dTmax (Canis familiaris [5]): 5%
- Relative inotropic potency (Canis familiaris [2]): 0.1

SMILES: Cc1cn(-c2cc(C)c3nc(O)ccc3c2)c(-c2ccccc2)n1
- Increase in dP/dTmax (Canis familiaris [5]): 15%
- Relative inotropic potency (Canis familiaris [2]): 0.3

SMILES: Cc1cc(-n2cc(C(=O)c3ccccc3)nc2C)cc2ccc(O)nc12
- Increase in dP/dTmax (Canis familiaris [5]): 31%
- Relative inotropic potency (Canis familiaris [2]): 0.5

SMILES: CSc1c(C)nc(C)n1-c1cc(C)c2nc(O)ccc2c1
- Increase in dP/dTmax (Canis familiaris [5]): 28%
- Relative inotropic potency (Canis familiaris [2]): 0.9

SMILES: Cc1nc(C)n(-c2cc(C)c3nc(O)ccc3c2)c1[S+](C)[O-] (stereo not given)
- Increase in dP/dTmax (Canis familiaris [5]): 7%
- Relative inotropic potency (Canis familiaris [2]): 0.2

SMILES: Cc1cn(-c2cc(C)c3nc(O)ccc3c2)c(I)n1
- Increase in dP/dTmax (Canis familiaris [1]): 59%
- Relative inotropic potency (Canis familiaris [2]): 5.7

SMILES: CC(=O)c1nc(C)cn1-c1cc(C)c2nc(O)ccc2c1
- Increase in dP/dTmax (Canis familiaris [5]): 15%
- Relative inotropic potency (Canis familiaris [2]): 0.3

SMILES: Cc1nc(C)n(-c2cc(C)c3nc(O)ccc3c2)c1I
- Increase in dP/dTmax (Canis familiaris [5]): 17%
- Relative inotropic potency (Canis familiaris [2]): 0.5

SMILES: Cc1cc(-n2cc(-c3ccccc3)nc2C)cc2ccc(O)nc12
- Decrease in QA interval (Canis familiaris [6]): 10
- Decrease in QA interval (Canis familiaris [7]): 13
- Increase in dP/dTmax (Canis familiaris [1]): 15%
- Relative inotropic potency (Canis familiaris [2]): 2.4

SMILES: Cc1cn(-c2cc(C)c3nc(O)ccc3c2)c(C#N)n1
- Increase in dP/dTmax (Canis familiaris [1]): 53%
- Relative inotropic potency (Canis familiaris [2]): 4.1
- Decrease in QA interval (Canis familiaris [8]): 15
- Decrease in QA interval (Canis familiaris [9]): 15

SMILES: Cc1cc(-n2cc(Cl)nc2C)cc2ccc(O)nc12
- Increase in dP/dTmax (Canis familiaris [1]): 50%
- Relative inotropic potency (Canis familiaris [2]): 5.6

SMILES: Cc1nc(C)n(-c2cc(C)c3nc(O)ccc3c2)c1Br
- Decrease in QA interval (Canis familiaris [10]): 13
- Decrease in QA interval (Canis familiaris [11]): 12
- Increase in dP/dTmax (Canis familiaris [12]): 26%
- Relative inotropic potency (Canis familiaris [2]): 0.7

SMILES: Cc1cc(-n2cc(I)nc2C)cc2ccc(O)nc12
- Increase in dP/dTmax (Canis familiaris [1]): 11%
- Relative inotropic potency (Canis familiaris [2]): 2.6

SMILES: CCC(=O)c1cn(-c2cc(C)c3nc(O)ccc3c2)c(C)n1
- Increase in dP/dTmax (Canis familiaris [5]): 29%
- Relative inotropic potency (Canis familiaris [2]): 0.9

SMILES: CC(=O)c1c(C)nc(C)n1-c1cc(C)c2nc(O)ccc2c1
- Decrease in QA interval (Canis familiaris [10]): 10
- Decrease in QA interval (Canis familiaris [11]): 6
- Increase in dP/dTmax (Canis familiaris [5]): 16%
- Relative inotropic potency (Canis familiaris [2]): 0.4

SMILES: CC(=O)c1cn(-c2cc(C)c3nc(O)ccc3c2)c(C)n1
- Increase in dP/dTmax (Canis familiaris [1]): 36%
- Relative inotropic potency (Canis familiaris [2]): 2.6
- Decrease in QA interval (Canis familiaris [8]): 19
- Decrease in QA interval (Canis familiaris [9]): 17

SMILES: CSc1cn(-c2cc(C)c3nc(O)ccc3c2)c(C)n1
- Increase in dP/dTmax (Canis familiaris [1]): 53%
- Relative inotropic potency (Canis familiaris [2]): 5

SMILES: Cc1cc(-n2cc([S+](C)[O-])nc2C)cc2ccc(O)nc12 (stereo not given)
- Increase in dP/dTmax (Canis familiaris [5]): 65%
- Relative inotropic potency (Canis familiaris [2]): 0.7

SMILES: Cc1cc(-n2cc(C(=O)C(C)C)nc2C)cc2ccc(O)nc12
- Increase in dP/dTmax (Canis familiaris [5]): 24%
- Relative inotropic potency (Canis familiaris [2]): 0.6

SMILES: Cc1nc(C)n(-c2cc(C)c3nc(O)ccc3c2)c1C#N
- Increase in dP/dTmax (Canis familiaris [5]): 70%
- Relative inotropic potency (Canis familiaris [2]): 1.1
- Decrease in QA interval (Canis familiaris [8]): 15
- Decrease in QA interval (Canis familiaris [9]): 11

SMILES: Cc1cc(-n2cc(S(C)(=O)=O)nc2C)cc2ccc(O)nc12
- Increase in dP/dTmax (Canis familiaris [5]): 25%
- Relative inotropic potency (Canis familiaris [2]): 0.3

SMILES: Cc1nc(C)n(-c2cc(C)c3nc(O)ccc3c2)c1Cl
- Increase in dP/dTmax (Canis familiaris [1]): 32%
- Relative inotropic potency (Canis familiaris [2]): 2.9
- Decrease in QA interval (Canis familiaris [3]): 10
- Decrease in QA interval (Canis familiaris [4]): 12

SMILES: Cc1[nH]c(=O)c(C#N)cc1-c1ccncc1 [MILRINONE]
- Increase in dP/dTmax (Canis familiaris [13]): 46%
- Relative inotropic potency (Canis familiaris [2]): 1.6
- Decrease in QA interval (Canis familiaris [9]): 13
- Decrease in QA interval (Canis familiaris [14]): 7

SMILES: Cc1cn(-c2cc(C)c3[nH]c(=O)ccc3c2)c(C)n1 [NANTERINONE]
- Decrease in QA interval (Canis familiaris [15]): 17
- Increase in dP/dTmax (Canis familiaris [16]): 40%
- Relative inotropic potency (Canis familiaris [2]): 7.6
- Decrease in QA interval (Canis familiaris [9]): 16
